# Only some compounds are listed: those with a hit (about 4.7% of all), similar ones and a draw of the others.
# VIM-2 inh – blocks Pseudomonas aeruginosa VIM-2 metallo-beta-lactamase. purified VIM-2, nitrocefin hydrolysis, epi-absorbance fluorescence. inhibition, % at 5.6 µM. hit rate 0.89% among 290,000;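 active means inhibition above the mean of all tested compounds plus 3 SD, cutoff set per screening run, cut at about 7.5% in these data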;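 further: red hydrolysis product quenches plate fluorescence so inhibitors raise well fluorescence; 0% = enzyme with DMSO and 100% = DMSO without enzyme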
# aSyn UTR inh – MLPCN primary screen, SNCA 5' untranslated region. alpha-synuclein 5'UTR reporter, inhibitor activity. inhibition, % (tested at 7.5 µM). hit rate 0.82% among 300,000; in the data active means inhibition above about 60%;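 further: H4 neuroglioblastoma cells stably carrying SNCA 5'UTR luciferase fusion; 0% = DMSO wells and 100% = positive control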
# IMP-1 inhibitor – inhibitors of Pseudomonas aeruginosa IMP-1 metallo-beta-lactamase. AID 1556. hit rate 0.45% among 290,000. inhibition, % at 5.6 µM. purified IMP-1, nitrocefin hydrolysis, epi-absorbance fluorescence;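 active means inhibition above the mean plus 3 SD of all compounds in the same screening run, cut at about 4.5% in these data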;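 further: 0% = IMP-1 with DMSO and 100% = DMSO wells lacking enzyme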
#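 Assay system: purified recombinant IMP-1 beta-lactamase. Input: IMP-1 0.2 nM before substrate addition. Buffer or medium: Zinc- and detergent-supplemented HEPES buffer, pH 7.1. Schedule: 25 °C, 15 min preincubation, 25 min reaction. Signal: Epi-absorbance fluorescence, 480 nm excitation, 530 nm emission. Evaluation: percent inhibition from optical density relative to buffer-blank wells.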
# 697 NFkB inh – inhibitors of the PMA/ionomycin-induced NF-kB reporter in 697 B cells | 697 B-cell NF-kB luciferase reporter, 16 h | inhibition, % at 4 µM | hit rate 0.33% among 330,000; in the data active means inhibition above about 35%
# Jurkat NFkB inh – inhibitors of the PMA/ionomycin-induced NF-kB reporter in Jurkat cells; hit rate 0.53% among 330,000; PMA/ionomycin-induced NF-kB luciferase reporter, luminescence; inhibition, % at 4 µM; in the data active means inhibition above about 50%
# Mdm2-MdmX inh – inhibitors of human Mdm2/MdmX interaction; O15151+Q00987; SaOS-2 split-luciferase Mdm2/MdmX complementation, luminescence; inhibition, % at 8 µM; hit rate 3% among 330,000;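 active means inhibition of at least 50% at 8 µM in the primary screen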
# Jurkat NFkB conf – inhibitors of the PMA/ionomycin-induced NF-kB reporter in Jurkat cells, retest; hit rate 27% among 2,700; inhibition, % at 4 µM; shares compounds with Jurkat NFkB inh; Jurkat NF-kB luciferase, 16 h;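 active means inhibition reaching about 45% at 4 µM in either replicate, limit read from the data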;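 further: plate controls were PMA/ionomycin stimulated DMSO wells for no effect and unstimulated DMSO wells for full effect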
# Active calls of the source: *; · = no result given.
SMILES,VIM-2 inh,aSyn UTR inh,IMP-1 inhibitor,697 NFkB inh,Jurkat NFkB inh,Mdm2-MdmX inh,Jurkat NFkB conf
O=C(Nc1ccc(Cl)cc1)Nc1nnc(CSc2ccc(Cl)cc2)s1,-3,-20,-2,16,2,-6,·
Cc1ccc(C(=O)Nc2ccc3c4c(cccc24)CC3)cc1[N+](=O)[O-],-2,-21,-4,-22,85*,3,13
Cc1ccc(-c2nc3ccc(Cl)cc3n2OC(C)C(=O)O)cc1 (stereo unspecified),-2,-127,-3,-244,-173,-112,-102
COc1ccc(CC(=O)NCc2ccc(-n3cccc3)cc2)cc1OC,-3,64*,-2,-48,55*,45,18
COc1cccc(CN(C)C(=O)c2cc(COc3ccc4ncccc4c3)on2)c1,-1,-15,-2,19,52*,7,46
Brc1cc(-c2ccccc2)nc(-c2ccccc2)n1,·,36,·,8,-7,-8,·
O=C(O)CC(Cc1ccc(Br)cc1)C(=O)Nc1ccccc1 (stereo unspecified),-1,-16,-1,-23,2,12,·
COc1ccccc1Oc1ccc(-c2cnc3ccccc3n2)cc1[N+](=O)[O-],-4,-74,-3,-70,59*,0,-3
COc1ccc(OC)c(CNC(=O)CCCn2ccc3cc(S(=O)(=O)N4CCCC4)ccc32)c1,-2,12,-2,-10,12,13,·
O=C(NC1CC1)c1cccc(NC(=O)c2cc(S(=O)(=O)N3CCOCC3)ccc2Cl)c1,·,·,·,8,-5,1,·
O=C(Oc1ccc(-c2cnc3ccccc3n2)cc1)c1ccco1,-1,-81,-2,-154,-162,-113,-82
Cc1ccc(O)c(NC(=O)CCC2CCCCC2)c1,2,-152,-1,3,64*,-72,40
Nc1c(C(=O)Nc2ccc3c(c2)OCCO3)nnn1Cc1ccc(Br)cc1,·,-220,·,-190,-200,-94,-112
COc1ccc(C2CC(c3ccc4ccccc4c3)=NN2C(=O)COC(=O)C2CCC(=O)N2)cc1 (stereo unspecified),-3,-152,-2,-169,-196,-379,-133
NS(=O)(=O)c1ccc(-c2ccc(C=C3C(=O)c4ccccc4C3=O)o2)cc1,1,-11,-1,22,-3,15,·
C=C1CCC[C@]2(C)C[C@H]3OC(=O)C(CN4CCOCC4)[C@H]3C[C@@H]12 (stereo partly specified),-3,-61,-2,-6,-22,30,·
S=C(NCCC(c1ccccc1)c1ccccc1)Nc1cccc(Cl)c1,-1,17,-3,0,-37,-3,·
COc1ccc(NC(=O)c2cccs2)cc1C(=O)N1CCN(c2ccccc2)CC1,-3,-35,-2,-21,52*,35,13
COc1ccc(C(=O)Nc2ccc(-c3ccc(C)o3)cc2)cc1S(=O)(=O)N1CCOCC1,-2,19,-5,15,59*,5,12
Cc1cc(Br)c2c(c1)/C(=C/C(=O)c1cccs1)C(=O)N2,-2,-7,-2,-14,4,21,·
Cc1cc(C)nc(NC(=O)c2ccc(Cl)c([N+](=O)[O-])c2)n1,-1,-53,-2,9,2,-6,·
COc1ccc2nc(NC(=O)c3ccc4ncsc4c3)sc2c1,-4,-134,-5,-203,-151,-179,-48
Cc1n(CC(=O)c2ccc(F)cc2)c2ccccc2[n+]1C,-1,6,-2,-17,2,13,·
Clc1ccc2c(N/N=C/c3ccc(Br)cc3)ccnc2c1,-2,-44,-3,·,·,·,·
Cc1ccc(CN2CCCCC2C(=O)Nc2ccc(Oc3cccnc3)cc2)o1 (stereo unspecified),-2,-58,-2,-20,69*,44,6
SMILES,VIM-2 inh,aSyn UTR inh,IMP-1 inhibitor,697 NFkB inh,Jurkat NFkB inh,Mdm2-MdmX inh,Jurkat NFkB conf
CC(=O)OCC(=O)Nc1ccc([N+](=O)[O-])cc1Cl,0,-7,-2,10,16,-20,·
Cc1c(C(=O)N2CCN(c3ccc([N+](=O)[O-])cc3)CC2)oc2ccccc12,·,·,·,14,51*,10,32
COC(=O)c1ccc(OC(=O)CS(=O)c2ccccc2[N+](=O)[O-])cc1 (stereo unspecified),-2,-11,-1,23,18,-32,·
Nc1c(C(=O)Nc2cccc(C(=O)O)c2)sc2nc3c(cc12)CCCC3,-2,77*,-2,16,70*,-2,-54
Cn1cccc1/C=N/NC(=O)c1cc(-c2cccs2)nc2ccccc12,-4,27,-1,-15,53*,49,4
CN(Cc1ccccc1)C(=O)CCCn1c(=O)c2cccn2c2cccnc21,0,-2,-3,-26,3,12,·
CCOc1cc(N2CCOCC2)c(OCC)cc1NC(=O)COc1ncnc2ccccc12,-3,24,-4,21,0,4,·
COc1ccc(Br)cc1/C(C)=N/NC1=NCCN1,-2,-5,-2,-29,67*,23,34
O=C(O)c1cc(N=Cc2c(O)c3ccccc3oc2=O)ccc1O,0,11,-5,10,-17,21,·
CSc1nc(N(C)NC(=O)c2ccc(F)cc2)c2ccccc2n1,-1,77*,-2,-1,51*,50,33
CCN1C(=O)CS/C1=N\S(=O)(=O)c1ccc(Cl)cc1,-2,2,-2,26,12,-17,·
O=C(NC1CCOc2ccccc21)C1CCCC1 (stereo unspecified),-1,18,-3,10,-1,-24,·
Cc1ccc2nc(C)c(CN3CCN(c4ccc([N+](=O)[O-])cc4Cl)CC3)n2c1,0,52,-1,-26,51*,24,46*
Cc1cc(-c2ccccc2)nc(N/N=C/c2ccc(O)cc2)n1,·,·,·,-46,-38,15,·
CCOC(=O)c1c(C)[nH]c(C(=O)OCC(=O)Nc2cccnc2Cl)c1C,·,16,·,2,-1,29,·
COc1ccccc1NC(=O)COC(=O)Cn1cnc2c1c(=O)n(C)c(=O)n2C,·,·,·,-1,60*,24,6
Cc1ccc(C(=O)Nc2cccc(C(=O)O)c2)cc1,-4,87*,-4,17,73*,9,60*
Cc1cccc(-c2noc(-c3ccc4c(c3)OCO4)n2)c1,2,49,0,-200,-187,-93,-99
Cc1ccc(N(CC(=O)NCCSc2nc3ccccc3s2)S(=O)(=O)c2ccccc2)c(C)c1,-2,51,-3,2,0,3,·
Nc1nn2cc(-c3ccccc3)nc2c2ccccc12,-1,-112,-2,-182,-190,-227,-84
CCOc1ccc(-c2nnc(NC(=O)Cc3cc(OC)c(OC)c(OC)c3)o2)cc1,-3,-18,-4,-22,-10,-24,·

# Source: PubChem
